Screening results: PubChem BioAssay, Johns Hopkins Ion Channel Center
RGS4 block = RGS4 inhibitors, primary screen, cell-based, HEK293 M3R inducible RGS4, calcium flux; Regulator of G-protein signaling 4 (Homo sapiens), P49798; Fluo-4 calcium flux; hits give high values; triggered by carbachol at its EC20; B-score at 10 µM; 310,000 compounds, 0.45% hits;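 active = B-score, a plate-corrected calcium signal, over three deviations above library mean, with baseline fluorescence within five deviations of library mean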;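 also: RGS4 expression induced by doxycycline in cells with stable M3 receptor; B-score is computed from the integrated fluorescence ratio over baseline after carbachol; higher B-score means a larger calcium signal and so more RGS4 inhibition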
Target sequence (P49798 whole entry, looked up): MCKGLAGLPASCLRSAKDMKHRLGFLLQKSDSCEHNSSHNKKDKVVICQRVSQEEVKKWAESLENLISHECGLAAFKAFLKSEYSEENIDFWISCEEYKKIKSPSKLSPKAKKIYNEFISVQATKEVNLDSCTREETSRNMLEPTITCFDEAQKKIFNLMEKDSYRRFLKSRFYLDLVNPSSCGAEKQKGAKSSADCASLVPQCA
MrgX1 agonist = agonists of human MrgX1 receptor, primary screen, HEK293 cells, Fluo-4 calcium flux. Fluo-4 calcium fluorescence, agonist mode; hits give high values. AID 588627, 2011. 310,000 compounds, 0.44% hits. B-score at 10 µM. Mas-related G-protein coupled receptor member X1 (Homo sapiens), Q96LB2;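 active = calcium response B-score plate-corrected fluorescence ratio at least 3 library SD, with starting fluorescence B-score inside 5 SD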
Target sequence (Q96LB2 whole entry, looked up): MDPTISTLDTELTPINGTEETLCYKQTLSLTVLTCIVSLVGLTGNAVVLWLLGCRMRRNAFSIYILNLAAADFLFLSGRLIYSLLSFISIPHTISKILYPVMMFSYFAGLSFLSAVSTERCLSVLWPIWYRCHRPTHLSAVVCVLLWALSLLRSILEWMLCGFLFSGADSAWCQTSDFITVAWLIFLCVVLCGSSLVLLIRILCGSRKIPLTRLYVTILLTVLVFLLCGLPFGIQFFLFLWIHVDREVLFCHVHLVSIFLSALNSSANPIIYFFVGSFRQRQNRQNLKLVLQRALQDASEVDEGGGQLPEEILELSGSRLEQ
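Material: MrgX1-expressing HEK293 cells; input: 15,000 cells per well; doses: test compound given as first of three sequential additions; schedule: overnight plating before 1 h dye loading; technique: Fluo-4 NW calcium-flux fluorescence, kinetic read; evaluation: baseline-normalised fluorescence change ratio, B-scored; control set: plate-wise positive and negative controls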
MrgX1 antagonist = antagonists of human MrgX1 receptor, primary screen, HEK293 cells, Fluo-4 calcium flux; BAM8-22 antagonism; hits give low values; B-score at 10 µM; 310,000 compounds, 1.3% hits;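 active = calcium-response B-score plate-corrected more than 3 library SD below zero, starting fluorescence within 5 deviations, no agonist response on first addition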;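 also: peak minus trough fluorescence over baseline after final BAM8-22 challenge near maximal dose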
MrgX1 allo act = positive allosteric modulators of MrgX1, primary screen, HEK293 cells, Fluo-4 calcium flux; FDSS; hits give high values; AID 588675, 2011; B-score at 10 µM; 310,000 compounds, 0.63% hits; Mas-related G-protein coupled receptor member X1 (Homo sapiens), Q96LB2;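 active = plate-corrected calcium response at least 3 library SD above typical, normal starting fluorescence, not activating the receptor alone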;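 also: compound read alongside a low EC10 to EC30 dose of BAM8-22 agonist; peak minus trough fluorescence over baseline measured at the second addition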
RGS4 pot = RGS4 potentiators or activators, primary screen, cell-based, HEK293 M3R inducible RGS4, calcium flux | B-score at 10 µM | AID 463111, 2010 | carbachol calcium flux Fluo4; hits give low values | 310,000 compounds, 0.92% hits;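 active = B-score of the integrated calcium signal more than 4 SD below the library mean, with starting fluorescence not abnormally high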;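 also: negative B-score means reduced calcium response which marks RGS4 activation or potentiation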
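Also added: carbachol at ECmax as muscarinic agonist stimulus; Assay system: HEK293 cells with stable M3R and inducible RGS4; Timing: overnight RGS4 induction, 30 min dye load 37 °C, 20 min compound RT; Measured by: Fluo4-AM (2 µM) calcium-flux fluorescence, kinetic read.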
Active calls of the source: *; i = inactive; . = no result shown. Compounds with a hit are over-represented: about 3.5% of the library has one in this group of screens.

SMILES	RGS4 block	MrgX1 agonist	MrgX1 antagonist	MrgX1 allo act	RGS4 pot
Cc1nn(CCCC(=O)NCCc2ccccc2)c(C)c1[N+](=O)[O-]	i	i	i	7.2*	i
Cc1cc(C)c2c(=O)cc(C(F)(F)F)oc2n1	i	i	i	i	i
COc1ccc(O[C@H]2C=C[C@@H](c3ccccc3)O[C@@H]2COC(=O)CC/C(C)=N/OC[C@@H](O)COCc2ccco2)cc1	i	i	i	i	-9.7*
Cc1ccc(C(=O)NN2CCOCC2)cc1	i	i	-5*	i	i
CC(C)CCN1CCN=C1Nc1ccccc1	i	i	i	i	i
CC1CC(c2ccccc2)NS(=O)(=O)O1 (stereo unspecified)	i	i	i	i	i
CCNC(=S)NNC(=O)c1cccnc1	i	i	-5.3*	i	i
CCC(C(=O)NCc1ccco1)n1nc(C)c2c(C)n(-c3ccccc3)nc2c1=O (stereo unspecified)	i	i	i	i	i
Cc1cc(C)c(C)c(S(=O)(=O)N2CCC(C(=O)OCC(=O)N3c4ccccc4NC(=O)C3(C)C)CC2)c1C	i	i	i	i	-7*
CC(C)CC(NC(=O)C(NC(=O)C1CCC(=O)N1C(=O)OCc1ccccc1)C(C)C)C(=O)N1CCCC1C(N)=O (stereo unspecified)	i	i	i	i	i
COc1cccc(NC(=O)NNC(=O)c2ccc3c(c2)NC(=O)C(C)(C)O3)c1	i	i	i	i	i
O=c1c2cc(Cl)ccc2nc(-c2ccccc2)n1O	i	i	i	i	i
CCN1/C(=C/c2cccc[n+]2C)Sc2ccc(OC)cc21	i	i	-6.1*	i	-7.5*
COc1cccc(CNc2ncc(Br)cc2Br)c1O	i	i	i	i	i
COCCN1CCN(C(=O)c2ccc3nc(Cc4ccc(OC)c(OC)c4)oc3c2)CC1	i	i	-5.9*	i	i
CC(C)(C)OC(=O)N1CCC2(CC1)C(C#N)=C(N)OC1=C2C(=O)CCC1	i	i	i	i	i
c1ccc(-c2c(-c3ccccc3)n(Cc3ccco3)c3ncnc(NCCCn4ccnc4)c23)cc1	i	i	i	i	-8.5*
Cc1ccc2nc(N(CCCN(C)C)C(=O)c3ccc(S(=O)(=O)N4CCCCCC4)cc3)sc2c1	i	i	i	i	i
COc1ccc(CNC(=O)CN(C(=O)c2snc(C(N)=O)c2N)c2ccccc2F)cc1	i	i	i	6.5*	i
O=C(c1ccc2c(c1)OCO2)N1CCN(c2ccc(Cl)cc2)CC1	i	i	i	i	i
N=C(N)c1ccc(OCCCCCOc2ccc(C(=N)N)cc2)cc1	i	34*	i	i	i
COc1cc2c(cc1OC)CN(C1CCC(C)CC1)CC2 (stereo unspecified)	i	i	i	i	i
Cc1cccc(C(=O)NCC(=O)OC(C)C(=O)Nc2ccc(Cl)cn2)c1 (stereo unspecified)	i	i	i	i	i
COc1ccccc1-n1cc([C@@H]2C[C@H]3CN(c4ccccc4)C(=O)[C@]34CCCN24)cn1	i	i	i	i	i
CN1CCC(OC(=O)COc2ccc(Br)cc2)CC1	i	i	i	i	-7.5*
SMILES	RGS4 block	MrgX1 agonist	MrgX1 antagonist	MrgX1 allo act	RGS4 pot
O=C(NCc1ccccn1)C1CCCN(Cc2cnn(-c3ccccc3)c2-n2cccc2)C1 (stereo unspecified)	i	i	i	i	-7.3*
Cc1cccc(NC(=O)CSCC(=O)N(C)CCOc2ccc(Cl)cc2)c1	i	i	i	i	i
N=c1c(S(=O)(=O)c2ccc(Cl)cc2)cc2c(=O)n3ccccc3nc2n1C1CCCCC1	i	i	i	i	i
CCn1c2ccccc2c2cc(NC(=O)c3ccc(Br)o3)ccc21	i	i	-7.5*	i	i
COc1ccc2oc(C(=O)N3CCN(S(=O)(=O)c4cccc([N+](=O)[O-])c4)CC3)c(C)c2c1	i	i	i	16*	i
CC[C@@H](C)[C@H](CNC)NC[C@@H](Cc1cccc2ccccc12)NCCc1cccc(C(F)(F)F)c1	i	i	i	i	-9.3*
CC(C)c1ccc(CN2C(=O)NC3(CCCCCC3)C2=O)cc1	i	i	i	i	i
CN1CCN(CCC(=O)N2c3ccccc3Sc3ccc(C(F)(F)F)cc32)CC1	i	i	-8.2*	i	i
CC(C)(C)c1ccc(-n2ncc3c2CCCC3NC(=O)c2ccncc2)cc1 (stereo unspecified)	i	i	i	i	-8.9*
COc1ccc(C(=O)COC(=O)c2cnc(C)cn2)c(OC)c1	i	i	i	i	i
CCOc1ccc(-n2ccnc(SCC(=O)NCCc3ccccc3)c2=O)cc1	i	i	i	i	i
CCOC(=O)CNC(=O)Cn1cnc2c(cnn2-c2ccc(C)cc2)c1=O	i	i	i	i	i
COCCNC(=O)NC12CC3(C)CC(C)(CC(C)(C3)C1)C2	i	i	i	i	i
COc1ccc(Nc2cc3n(c(=O)n2)CCc2cc(OC)c(OC)cc2-3)cc1	i	i	i	i	i
Brc1ccc(/C=N/Nc2ccc3ccccc3n2)cc1	i	i	i	i	i
O=c1c2ccccc2nnn1CSc1nnc(-c2cccc(S(=O)(=O)N3CCCCC3)c2)o1	i	i	i	i	-7.9*
O=C(NCc1ccccn1)C1CCN(Cc2cnn(-c3ccccc3)c2-n2cccc2)CC1	i	i	i	i	i
Cc1nc2ccccc2n1CCOc1ccccc1	i	i	i	i	i
CC1CCN(C(=O)c2ccc3c(c2NCCO)C(=O)c2ccccc2C3=O)CC1	i	i	i	9.9*	i
CCCN(C(=O)c1ccc(N(C)S(=O)(=O)c2ccc(C)cc2)cc1)C1CCS(=O)(=O)C1 (stereo unspecified)	i	i	i	i	i
CC(=O)Oc1c(C)cc(Cl)cc1C(=O)Nc1ccc([N+](=O)[O-])cc1Cl	i	i	-5*	i	i
CCCCCCCCCCCCCCCC[N+](C)(C)CCN(Cc1ccc(OC)cc1)c1ncccn1	.	56*	i	i	.
CCOc1ccc(OCCOC(=O)CNC(=O)c2ccc(Cl)cc2Cl)cc1	i	i	-7*	i	i
COc1ccccc1NC(=O)Cc1noc(CSc2nnc(C)s2)n1	i	i	i	i	i
